Molecules are shown by their SMILES. Activity calls are given as the source filed them. The rule behind the calls is not given here. Bounds are passed on as bounds.

As usually defined, the IC50 is the concentration needed to halve the response being measured. By AUC(0-t) is commonly meant exposure summed from dosing to a finite time, without extrapolation to infinity. A lower AUC(0-t) goes with low exposure. By half-life is commonly meant how long it takes for the measured level to halve. In general, clearance refers to a measure of how efficiently the substance is removed, as volume per time. Low readings indicate a low capacity for elimination, high ones a high capacity for elimination.

The nature of series [1]: Volume of distribution at steady state in dog at 1 mg/kg, iv. Format: ADME, organism-based, Canis lupus familiaris. Conditions: in vivo, read-out: Vdss.
A further series concerns the target Cytochrome P450 3A4 (Homo sapiens, UniProt P08684). Briefly: Inhibition of CYP3A4 (unknown origin). The format is ADME.
Series [2] in a line: AUClast in rat at 5 mg/kg, po. The format is ADME, organism-based. On the set-up: dose 5 mg/kg, route oral, time 0 - last. The conditions noted are these: in vivo.
Series [3] deals with Autotaxin (Mus musculus, UniProt Q9R1E6). As to the kind of experiment: Inhibition of autotaxin in mouse plasma assessed as reduction in LPA (18:2) production incubated for 2 hrs LC-MS-/MS analysis. The format is cell-free.
Series [4] is described as follows: Half life in mouse at 10 mg/kg, po. The conditions noted are these: in vivo. Format: ADME, organism-based.
Series [5] deals with T1, Voltage-gated inwardly rectifying potassium channel KCNH2 (Homo sapiens, UniProt Q12809). As to the kind of experiment: Inhibition of human ERG by GLP based assay.
T1 sequence (Q12809 whole entry): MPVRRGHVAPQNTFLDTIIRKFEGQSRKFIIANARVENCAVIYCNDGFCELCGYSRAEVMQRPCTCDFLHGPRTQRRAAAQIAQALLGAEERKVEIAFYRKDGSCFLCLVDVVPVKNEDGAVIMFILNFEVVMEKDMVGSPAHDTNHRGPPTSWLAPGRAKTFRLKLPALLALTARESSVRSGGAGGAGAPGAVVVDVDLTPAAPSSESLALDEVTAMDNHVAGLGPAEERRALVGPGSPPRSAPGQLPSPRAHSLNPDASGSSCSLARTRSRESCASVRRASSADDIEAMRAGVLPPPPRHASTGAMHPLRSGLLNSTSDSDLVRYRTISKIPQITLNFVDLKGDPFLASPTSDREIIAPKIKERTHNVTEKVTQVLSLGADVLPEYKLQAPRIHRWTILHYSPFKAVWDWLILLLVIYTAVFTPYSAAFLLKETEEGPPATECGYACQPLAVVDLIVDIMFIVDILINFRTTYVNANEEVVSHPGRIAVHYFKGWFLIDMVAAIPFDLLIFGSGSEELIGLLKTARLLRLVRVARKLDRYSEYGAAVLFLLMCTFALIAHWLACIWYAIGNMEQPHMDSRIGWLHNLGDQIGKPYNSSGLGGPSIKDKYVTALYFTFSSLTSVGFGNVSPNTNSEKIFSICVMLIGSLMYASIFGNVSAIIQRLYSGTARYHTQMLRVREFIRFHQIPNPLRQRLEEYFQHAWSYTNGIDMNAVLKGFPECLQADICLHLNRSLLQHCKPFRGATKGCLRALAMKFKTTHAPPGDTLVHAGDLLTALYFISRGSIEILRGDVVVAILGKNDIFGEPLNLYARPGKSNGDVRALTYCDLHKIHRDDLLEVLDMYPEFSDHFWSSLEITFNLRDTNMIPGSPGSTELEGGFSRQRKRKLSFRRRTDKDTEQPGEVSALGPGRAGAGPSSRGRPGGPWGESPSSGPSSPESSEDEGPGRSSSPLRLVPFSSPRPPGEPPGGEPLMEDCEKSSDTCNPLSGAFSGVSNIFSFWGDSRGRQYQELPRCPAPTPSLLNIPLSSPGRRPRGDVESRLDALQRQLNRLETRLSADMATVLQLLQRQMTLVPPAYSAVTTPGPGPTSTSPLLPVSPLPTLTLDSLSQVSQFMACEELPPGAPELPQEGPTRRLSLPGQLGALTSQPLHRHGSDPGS
A further series concerns the target Cytochrome P450 2D6 (Homo sapiens, UniProt P10635). As to the kind of experiment: Inhibition of CYP2D6 (unknown origin). The format is ADME.
The nature of series [6]: Protein binding in rat plasma. Format: ADME, cell-free. Conditions: read-out: PPB (converted).
In a further series the target is T2, Cytochrome P450 1A2 (Homo sapiens, UniProt P05177).
T2 sequence (P05177 whole entry): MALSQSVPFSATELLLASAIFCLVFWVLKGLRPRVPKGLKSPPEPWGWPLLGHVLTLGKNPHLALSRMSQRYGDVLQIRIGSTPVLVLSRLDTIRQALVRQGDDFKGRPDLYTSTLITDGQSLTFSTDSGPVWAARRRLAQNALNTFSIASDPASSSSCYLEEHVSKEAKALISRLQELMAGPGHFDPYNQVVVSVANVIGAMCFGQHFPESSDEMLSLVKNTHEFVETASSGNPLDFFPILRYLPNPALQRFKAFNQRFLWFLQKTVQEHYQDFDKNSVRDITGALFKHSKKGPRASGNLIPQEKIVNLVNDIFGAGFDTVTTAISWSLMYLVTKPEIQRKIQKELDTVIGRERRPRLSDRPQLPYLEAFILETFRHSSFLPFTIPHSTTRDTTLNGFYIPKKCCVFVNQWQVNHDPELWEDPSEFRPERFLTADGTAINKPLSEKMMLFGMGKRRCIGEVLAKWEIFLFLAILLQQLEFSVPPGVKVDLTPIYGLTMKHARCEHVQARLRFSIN
Briefly: Inhibition of CYP1A2 (unknown origin). Format: ADME.

The next series concerns the target Autotaxin (Mus musculus) (UniProt Q9R1E6). As to the kind of experiment: Potency index, ratio of IC50 for GLPG1690 to IC50 for test compound for inhibition of autotaxin in mouse plasma assessed as reduction in LPA (18:2) production incubated for 2 hrs LC-MS-/MS analysis. The format is cell-free.
Series [7] in a line: Half life in mouse at 1 mg/kg, iv. The format is ADME, organism-based. Conditions: in vivo.
In series [8] the target is T1, Voltage-gated inwardly rectifying potassium channel KCNH2. As to the kind of experiment: Inhibition of human ERG by manual patch clamp assay. In general terms: The patch-clamp technique gives a direct electrical read-out from membranes.
The nature of series [9]: AUClast in mouse at 10 mg/kg, po. The format is ADME, organism-based. On the set-up: dose 10 mg/kg, time 0 - last, route oral. Conditions: in vivo.
A short description of series [10]: AUClast in dog at 1 mg/kg, po. The conditions noted are these: in vivo. On the set-up: dose 1 mg/kg, time 0 - last, route oral. Format: ADME, organism-based, Canis lupus familiaris.
The nature of series [11]: Half life in rat at 1 mg/kg, iv. Format: ADME, organism-based. Conditions: in vivo.
Series [12] concerns Mus musculus. Briefly: Anti-fibrotic activity in C57BL/6 mouse model of bleomycin-induced lung fibrosis assessed as reduction in hydroxyproline levels at 30 mg/kg, po BID for 21 days dosed 7 days after bleomycin treatment. Format: functional, organism-based. In outline:
(§1)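 Mice given oral BID doses (30, 100 or 300 mg/kg) starting seven days after bleomycin. Killed 21 days after bleomycin; lung fibrosis scored by hydroxyproline in one group. GLPG1690 at 30 and 100 mg/kg BID as control. Medians and p-values against bleomycin + vehicle.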

In series [13] the target is T3, Autotaxin (Homo sapiens, UniProt Q13822). As to the kind of experiment: Inhibition of C-terminal FLAG-tagged human autotaxin expressed in Freestyle 293 cells assessed as reduction in choline release from LPC 16:0 pre-incubated for 10 mins before LPC addition and measured after 1 hr by choline oxidase/HRP coupled assay. The format is cell-based.
Series [14] deals with Mus musculus. As to the kind of experiment: Anti-fibrotic activity in C57BL/6 mouse model of bleomycin-induced lung fibrosis assessed as reduction in hydroxyproline levels at 100 to 300 mg/kg, po BID for 21 days dosed 7 days after bleomycin treatment. Format: functional, organism-based. In outline:
as §1

The target in series [15] is T3, Autotaxin. Briefly: Inhibition of autotaxin in human plasma assessed as reduction in LPA (18:2) production incubated for 2 hrs LC-MS-/MS analysis. The format is cell-free.
A short description of series [16]: Half life in human liver microsomes. Format: ADME, Microsome. A general note: Microsomes from liver hold many membrane-bound enzymes, among them those of drug oxidation.
The nature of series [17]: Clearance in rat at 1 mg/kg, iv. Format: ADME, organism-based. The conditions noted are these: in vivo.

Cytochrome P450 3A4, sequence (P08684 whole entry): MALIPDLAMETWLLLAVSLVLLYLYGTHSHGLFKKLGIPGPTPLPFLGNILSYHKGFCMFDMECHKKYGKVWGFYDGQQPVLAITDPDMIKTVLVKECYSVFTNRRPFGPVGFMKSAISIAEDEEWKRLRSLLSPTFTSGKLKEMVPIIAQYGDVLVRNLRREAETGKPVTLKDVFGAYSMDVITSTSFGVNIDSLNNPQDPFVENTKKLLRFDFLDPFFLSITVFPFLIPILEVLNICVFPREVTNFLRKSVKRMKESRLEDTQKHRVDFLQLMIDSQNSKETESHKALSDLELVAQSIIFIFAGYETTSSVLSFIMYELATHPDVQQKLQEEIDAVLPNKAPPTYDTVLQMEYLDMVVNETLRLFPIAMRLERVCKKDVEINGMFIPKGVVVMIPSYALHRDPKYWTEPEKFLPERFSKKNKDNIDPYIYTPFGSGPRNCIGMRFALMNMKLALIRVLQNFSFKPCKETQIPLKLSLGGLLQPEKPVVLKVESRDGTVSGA
Cytochrome P450 2D6, sequence (P10635 whole entry): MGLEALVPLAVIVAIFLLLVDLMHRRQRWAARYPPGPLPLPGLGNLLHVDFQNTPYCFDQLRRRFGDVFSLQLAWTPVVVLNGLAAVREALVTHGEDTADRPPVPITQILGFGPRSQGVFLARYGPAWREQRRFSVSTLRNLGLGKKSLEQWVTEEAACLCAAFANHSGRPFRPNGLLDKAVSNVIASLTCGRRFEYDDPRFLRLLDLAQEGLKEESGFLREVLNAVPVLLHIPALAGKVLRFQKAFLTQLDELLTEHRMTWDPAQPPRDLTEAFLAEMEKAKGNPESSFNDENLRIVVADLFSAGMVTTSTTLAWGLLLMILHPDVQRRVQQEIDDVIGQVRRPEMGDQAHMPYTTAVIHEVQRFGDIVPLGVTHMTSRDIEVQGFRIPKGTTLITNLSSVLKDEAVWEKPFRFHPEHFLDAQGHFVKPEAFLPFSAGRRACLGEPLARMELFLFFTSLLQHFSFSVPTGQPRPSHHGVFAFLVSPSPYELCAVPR

Regarding `CC(C)[C@@H](NC(=O)c1cc(C(F)(F)F)ccc1F)C(=O)N1CCC2(CC1)C(=O)N(C)C(=O)N2c1ccc2[nH]ncc2c1`, the Vd in [1] is 0.655 L/kg. The IC50 at Cytochrome P450 3A4 was more than 50 µM; on Autotaxin [3], 7 nM; in series [5], more than 50 µM; against Cytochrome P450 2D6, more than 50 µM; against Cytochrome P450 1A2 it was more than 50 µM; in series [8], more than 50 µM. In addition, the concentration for half-maximal inhibition (IC50) at Autotaxin [13] was 55 nM; at Autotaxin [15], 14 nM. Also, the AUC(0-t) is 518 ng·h/mL in series [2], 2590 ng·h/mL in series [9] and 3080 ng·h/mL in series [10]. The half-life in [4] is 150 min; in series [7] it was 34.2 min; in series [11] it was 90 min; in series [16] it was 533 min. In series [6], the fraction unbound is 0.273. The Ratio IC50 at Autotaxin (Mus musculus) was found to be 60. Besides, the outcome in the series with Mus musculus [12] was inactive. Further, in the series on Mus musculus [14], the result was Active. The clearance in series [17] is 36 mL/min/kg.

For the origin of these results see ChEMBL document CHEMBL4610127, “Novel Autotaxin Inhibitor for the Treatment of Idiopathic Pulmonary Fibrosis: A Clinical Candidate Discovered Using DNA-Encoded Chemistry” (J Med Chem, 2020).
